This is an account of results in publication PMC6137948 (Drug Design, Development and Therapy, 2018).

One may read the MIC as the least concentration at which growth counts as inhibited. Low readings indicate a more susceptible organism, high ones a less susceptible organism.

The subject of one series is S. epidermidis 533. The series is described as follows: MIC, broth micro-dilution, pre-screening panel. It counts as cell-based, Staphylococcus epidermidis. The conditions noted are these: Mueller Hinton broth. For orientation: Broth dilution looks for growth in wells or tubes with falling amounts of substance.
For a further series, the system named is S. aureus 3797 (VISA). The series is described as follows: MIC, broth micro-dilution, pre-screening panel. Type of series: cell-based, Staphylococcus aureus. The conditions noted are these: S. aureus 3797 (VISA HIP-5836), Mueller Hinton broth.
The subject of a further series is S. aureus 3798 (VISA). Nature of the series: MIC, broth micro-dilution, pre-screening panel. Type of series: cell-based, Staphylococcus aureus. The conditions noted are these: S. aureus 3798 (VISA HIP-5827), Mueller Hinton broth.
The next series concerns E. faecium 568. Nature of the series: MIC, broth micro-dilution, pre-screening panel. Type of series: cell-based, Enterococcus faecium. The conditions noted are these: E. faecium 568 (VSE), Mueller Hinton broth.
In another series the test system is S. haemolyticus 602. The series is described as follows: MIC, broth micro-dilution, pre-screening panel. It counts as cell-based, Staphylococcus haemolyticus. The note with it: Mueller Hinton broth.
The test system of series [1] is panel of clinical isolates of Gram-positive microorganisms. The series is described as follows: MIC, pre-screening panel, summary for all tested strains. Type of series: cell-based. The conditions noted are these: text summary of Table 1, all strains of the pre-screening panel.
The subject of a further series is E. faecalis 559. Nature of the series: MIC, broth micro-dilution, pre-screening panel. Type of series: cell-based, Enterococcus faecalis. The conditions noted are these: E. faecalis 559 (VSE), Mueller Hinton broth.
Series [2] has as its system vancomycin-intermediate resistant Staphylococcus aureus (VISA). The series is described as follows: MIC, pre-screening panel, summary for VISA strains. It counts as cell-based. The note with it: summary of Table 1, S. aureus 3797 and 3798.
The next series concerns S. aureus (strain 10). The series is described as follows: Mouse model of staphylococcal sepsis. It counts as in vivo. The conditions noted are these: staphylococcal sepsis in mice, IV. In a few lines:
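Female SHK mice (22–25 g), quarantined 2 weeks, infected IV with mouse-adapted S. aureus strain 10 at lethal dose (LD100 3 × 10^8 CFU/mouse). Thirty minutes later, test compound given IV in 5% glucose at 6 doses (0.25–4.5 mg/kg); comparator glycopeptides at 2.5–7.5 and 0.5–5.0 mg/kg. Untreated infected controls included. Mortality recorded daily for 10 days. ED50 by Barents frequency-accumulation method; ratios from ED50 values.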

For series [3], the system named is non-immune activation of histamine release (inflammatory reaction to concanavalin A). The series is described as follows: Pseudoallergic inflammatory reaction on concanavalin A. The conditions noted are these: male CBA mice; single IV dose of MTD. It counts as in vivo.
The test system of series [4] is genera Staphylococcus and Enterococcus. The series is described as follows: Antimicrobial susceptibility testing, panel of 676 isolates, summary. Type of series: cell-based. The conditions noted are these: for MIC90 for the genera Staphylococcus and Enterococcus: panel of 676 isolates, except for E. faecium.
The subject of another series is CBA mice. The series is described as follows: Acute toxicity in mice. The conditions noted are these: for MTD (LD10): CBA mice, single bolus IV injection in 5% glucose, Litchfield and Wilcoxon; for ratio between therapeutic (ED50) and toxic doses (MTD): ED50 in sepsis model / MTD in mice.
In a further series the test system is E. faecium (n=75). The series is described as follows: Antimicrobial susceptibility testing of clinical isolates. It counts as cell-based, Enterococcus faecium. The note with it: for MIC 50% (MIC50) / MIC 90% (MIC90): E. faecium n=75.
The subject of another series is S. aureus (MSSA, n=179). The series is described as follows: Antimicrobial susceptibility testing of clinical isolates. It counts as cell-based, Staphylococcus aureus. Put shortly: (§1)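 Non-duplicate clinical isolates from hospitalised adults and children with community or nosocomial infections (skin/soft tissue, respiratory tract, bone, joint, urinary tract, abdominal). Tested per EUCAST recommendations by broth microdilution in Mueller Hinton broth following NCCLS procedures.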

The next series deals with E. faecalis (n=122). The description is as above. It counts as cell-based, Enterococcus faecalis. In a few lines: as §1
For series [5], the system named is Coagulase-negative Staphylococcus (n=45). The series is described as above. It counts as cell-based. In a few lines:
as §1

A further series has as its system S. aureus (MRSA, n=255). Described as above. Type of series: cell-based, Staphylococcus aureus. In a few lines:
as §1

Another series has as its system VRE. The conditions noted are these: Introduction; cited from earlier work.
The test system of a further series is VISA. The note with it: Introduction; cited from earlier work.
[6] abbreviates: VRE isolates of the E. faecium collection.

Entries after “also recorded” stand apart in the source; their conditions may differ.

With Vancomycin pyrrolidide [compound 3], the MIC in the series on S. epidermidis 533 was 0.5 µg/mL; with S. aureus 3797 (VISA), 4 µg/mL; against S. aureus 3798 (VISA) it was 8 µg/mL; with E. faecium 568 it was 1 µg/mL; in the series on S. haemolyticus 602, 0.5 µg/mL; in the series on E. faecalis 559, 2 µg/mL. Also, the “MICs against the tested strains” value in series [1] is 0.5 to 8 mg/L.
For the substance Vancomycin piperidide [compound 4], the MIC against S. epidermidis 533 was found to be 0.5 µg/mL; with S. aureus 3797 (VISA), 1 µg/mL; in the series on S. aureus 3798 (VISA) it was 1 µg/mL; against E. faecium 568, 0.5 µg/mL. Further, the “MICs against the tested strains” value in series [1] fell in the range of 0.5 to 8 mg/L. The “MICs against VISA strains” value in series [2] was in the range of 0.5 to 2 mg/L.
As to Eremomycin pyrrolidide [compound 5], the MIC in the series on S. epidermidis 533 stood at 0.25 µg/mL; against S. aureus 3797 (VISA), 1 µg/mL; against S. aureus 3798 (VISA), 1 µg/mL; in the series on E. faecium 568 it was 0.13 µg/mL; in the series on S. haemolyticus 602 it was 0.25 µg/mL; with E. faecalis 559 it was 0.25 µg/mL. In the series on S. aureus (strain 10), the “ED50 times lower than that for 1” value is 5 times. For the same substance, in the series on S. aureus (strain 10), the “ED50 times lower than that for 2” value worked out at 2.5 times. The “pseudoallergic inflammatory reaction on concanavalin A, in words” value (shortened to “pseudoallergic inflammatory reaction”) in series [3] was “did not induce pseudoallergic inflammatory reaction; also recorded: non-significant difference; also recorded: no histamine release activity”. Besides, in series [4] (S. aureus, coagulase-negative Staphylococcus and Enterococcus strains), the “potency exceeding that of vancomycin (1)” value is listed as 2–4 dilutions. Moreover, in series [4], the “MIC90 for the genera Staphylococcus and Enterococcus” value came out at 0.5 µg/mL. In addition, the “MTD (LD10)” value with CBA mice is 119.7 mg/kg. For the same substance, the “ratio between therapeutic (ED50) and toxic doses (MTD)” value in the series on CBA mice (IV) is reported as 1/150. The “acute toxicity, fold higher” value in the series on CBA mice (by LD50 compared with 1, CBA mice, IV) is listed as “about 2 fold”. The “therapeutically efficient dose, fold smaller than MTD” value in the series on CBA mice (mice, IV) is on record as 150 fold. The “MIC 50% (MIC50)” value came out at 0.125 µg/mL against E. faecium (n=75); 0.5 µg/mL against S. aureus (MSSA, n=179); 0.25 µg/mL in the series with E. faecalis (n=122); 0.25 µg/mL in series [5]; 0.25 µg/mL against S. aureus (MRSA, n=255). In addition, the “MIC 90% (MIC90)” value with E. faecium (n=75) is 4 µg/mL; in the series on S. aureus (MSSA, n=179) it was 0.5 µg/mL; with E. faecalis (n=122), 0.5 µg/mL; in series [5], 0.5 µg/mL; in the series with S. aureus (MRSA, n=255) it was 0.5 µg/mL. Moreover, the “susceptibility of vancomycin-resistant E. faecium (VRE) strains, in words” value in the series on E. faecium (n=75) (setting [6]) was “susceptible”. For the same substance, the “MICs against VISA strains” value is 0.5 to 2 mg/L in [2] and 1 mg/L in series [2] (listed as eremomycin pyrrolidide (5)).
“Vancomycin [compound 1, reference compound]”: the MIC turned out to be 2 µg/mL against S. epidermidis 533; 8 µg/mL against S. aureus 3797 (VISA); 8 µg/mL with S. aureus 3798 (VISA); 2 µg/mL against E. faecium 568; 2 µg/mL against S. haemolyticus 602; 2 µg/mL against E. faecalis 559. Further, the “pseudoallergic inflammatory reaction” value in series [3] is “statistically significant elevations of Me with respect to Mc”. Besides, in series [4], the “MIC90 for the genera Staphylococcus and Enterococcus” value fell in the range of 1 to 2 µg/mL. Moreover, the “MTD (LD10)” value in the series with CBA mice came out at 360 mg/kg. Moreover, the “ratio between therapeutic (ED50) and toxic doses (MTD)” value in the series on CBA mice (IV) is given as 1/90. For the same substance, the “MIC 50% (MIC50)” value came to 1 µg/mL against E. faecium (n=75); 1 µg/mL with S. aureus (MSSA, n=179); 1 µg/mL against E. faecalis (n=122); 2 µg/mL in series [5]; 1 µg/mL against S. aureus (MRSA, n=255). Further, the “MIC 90% (MIC90)” value in the series on E. faecium (n=75) was determined as 2 µg/mL; against S. aureus (MSSA, n=179), 1 µg/mL; against E. faecalis (n=122), 2 µg/mL; in series [5] it was 2 µg/mL; against S. aureus (MRSA, n=255), 2 µg/mL. The “MIC for strains of vancomycin-resistant E. faecium (VRE)” value in the series with E. faecium (n=75) (setting [6]) is more than 64 µg/mL. Moreover, the “number of resistant strains of E. faecium (VRE)” value with E. faecium (n=75) (strains with MIC =64 mg/L (b1) / MIC >64 mg/L, number (% of strains)) is 7 (8%). Further, in the series with VRE, the “activity against VRE, in words” value is “inactive”. The “MICs against VISA strains” value in series [2] was in the range of 4 to 8 mg/L. For the same substance, the “MIC for VISA isolates” value in the series with VISA was not below 8 µg/mL.
Turning to Eremomycin piperidide [compound 6], the MIC was 0.13 µg/mL in the series on S. epidermidis 533, 0.5 µg/mL against S. aureus 3797 (VISA), 2 µg/mL against S. aureus 3798 (VISA) and 0.5 µg/mL in the series on E. faecium 568. In addition, in [2], the “MICs against VISA strains” value fell in the range of 0.5 to 2 mg/L.
Turning to “Eremomycin [compound 2, reference compound]”, the MIC in the series with S. epidermidis 533 came to 0.25 µg/mL; with S. aureus 3797 (VISA), 4 µg/mL; against S. aureus 3798 (VISA) it was 4 µg/mL; in the series with E. faecium 568, 0.5 µg/mL; with S. haemolyticus 602, 0.25 µg/mL; against E. faecalis 559, 0.5 µg/mL. Moreover, the “pseudoallergic inflammatory reaction” value in series [3] is recorded as “statistically significant elevations of Me with respect to Mc”. Further, in the series on CBA mice, the “MTD (LD10)” value came out at 877.9 mg/kg. Besides, the “acute toxicity, fold lower than that of 1” value in the series with CBA mice (by LD50, CBA mice, IV) was approximately 3 fold. Also, in the series with VRE, the “activity against VRE, in words” value was “inactive”. The “MICs against VISA strains” value in [2] lay in the range of 4 to 8 mg/L. Moreover, the “MIC against VISA” value in the series on VISA is 8 µg/mL.
